Assay [1] in a line: thallium flux activation in parental CHO cells, counter-screen for KCNQ1 potentiator project (AID 493006;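 active means duplicate-averaged activation above buffer control mean plus 5 SD of those controls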). The settings on record: parental CHO-K1 cells, FluxOR thallium flux, at 10 µM; stronger effect = higher value. In short, it runs like this: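 Assay system: Untransfected host CHO-K1 cells with FluxOR thallium dye | Probe or stimulus: Potassium/thallium depolarization pulse | Schedule: Overnight 37 °C plating, 90 min RT dye, 20 min compound | Detection: Kinetic thallium-flux fluorescence | Read-out: Max-minus-min fluorescence over baseline, percent of buffer-to-R-L3 span | Benchmarks: Low control buffer, high control R-L3 activator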
On the technique in general: A counterscreen serves to expose hits that act by an unwanted route or on another target.

The target of assay [2] is Potassium voltage-gated channel subfamily KQT member 1 (Homo sapiens) (UniProt P51787). Kind of assay: KCNQ1 potassium channel potentiators, confirmation, FluxOR thallium flux, CHO cells, duplicates (AID 493007).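 On outcome: cells depolarized by a potassium plus thallium sulfate stimulus after compound.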 The settings on record: KCNQ1 cell line, FluxOR thallium flux fluorescence, at 10 µM; stronger effect = higher value, % of reference activator effect, buffer zero. The essentials: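 Material: KCNQ1-expressing CHO cell line; Incubation: FluxOR dye loading 90 min, compound exposure 20 min, room temperature; Detection: FluxOR Tl+ flux fluorescence, 10 s baseline plus 110 s recording; Read-out: percent activation between buffer and R-L3 responses; Control set: buffer-only wells as 0% and R-L3 activator as 100%; Replication: duplicate wells per compound.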

Assay [3] addresses Potassium voltage-gated channel subfamily KQT member 2 (Rattus norvegicus) (UniProt O88943). Kind of assay: rat KCNQ2 channel potentiation, selectivity assay for KCNQ1 potentiator project, KCNQ2-CHO-K1 cells (AID 493009;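 active means mean duplicate potentiation above the buffer control mean plus 5 SD of buffer wells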;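 further: assay conditions were tuned for KCNQ1 rather than KCNQ2 modulators; signal is max minus min fluorescence divided by baseline after thallium stimulus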). The settings on record: FluxOR thallium flux fluorescence, at 10 µM; stronger effect = higher value, scaled: buffer 0, activator control 100.
Assay [4] concerns the target Potassium voltage-gated channel subfamily KQT member 1 (Homo sapiens) (UniProt P51787). Kind of assay: KCNQ1 channel current potentiators, confirmation, orthogonal assay for KCNQ1 potentiator project, IonWorks patch clamp, KCNQ1-CHO cells (AID 493184;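 active means current rise at least 3 SD above the untreated control mean in each of two repeat wells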). The settings on record: automated patch clamp current, at 10 µM; stronger effect = higher value. The essentials:
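assay system = KCNQ1-expressing CHO cells | medium = external bath solution at pH 7.4 | probe or stimulus = 2,000 ms depolarization, -90 to +40 mV | compound dosing = 10 µM final, single point | measured by = automated voltage clamp, amphotericin B perforated patch | measure = percent current increase versus pre-compound level | replication = duplicates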
In general terms: Patch clamp records ionic current or voltage across a cell membrane.

Assay [5] has as its target Potassium voltage-gated channel subfamily E member 1 (Homo sapiens) + Potassium voltage-gated channel subfamily KQT member 1 (Homo sapiens) (UniProt P15382+P51787). Nature of the assay: KCNQ1/KCNE1 complex potentiators, confirmation, selectivity assay for KCNQ1 potentiator project, thallium flux, CHO-K1 KCNQ1/E1 cells (AID 493186;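 active means mean duplicate activation above the buffer control mean plus 5 SD of those controls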). The settings on record: FluxOR thallium flux, at 10 µM; stronger effect = higher value. In short, it runs like this:
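Test system – CHO-K1 cells with KCNQ1/E1 · Measured by – FluxOR Tl+ flux fluorescence, kinetic read · Controls – buffer low control, R-L3 high control · Times – dye 90 min, compound 20 min, room temperature · Replication – duplicate wells per compound · Doses – one test concentration · Evaluation – fluorescence rise relative to baseline, as percent of R-L3 response above buffer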

The structures appear in SMILES notation. Activity calls are given as the source filed them.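 How the source made its calls, unless noted: active means potentiation averaged over duplicate wells exceeding buffer-only control mean by more than 3 SD; inactive means the rest.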

Potassium voltage-gated channel subfamily KQT member 2 (Rattus norvegicus), sequence (O88943 whole entry, looked up): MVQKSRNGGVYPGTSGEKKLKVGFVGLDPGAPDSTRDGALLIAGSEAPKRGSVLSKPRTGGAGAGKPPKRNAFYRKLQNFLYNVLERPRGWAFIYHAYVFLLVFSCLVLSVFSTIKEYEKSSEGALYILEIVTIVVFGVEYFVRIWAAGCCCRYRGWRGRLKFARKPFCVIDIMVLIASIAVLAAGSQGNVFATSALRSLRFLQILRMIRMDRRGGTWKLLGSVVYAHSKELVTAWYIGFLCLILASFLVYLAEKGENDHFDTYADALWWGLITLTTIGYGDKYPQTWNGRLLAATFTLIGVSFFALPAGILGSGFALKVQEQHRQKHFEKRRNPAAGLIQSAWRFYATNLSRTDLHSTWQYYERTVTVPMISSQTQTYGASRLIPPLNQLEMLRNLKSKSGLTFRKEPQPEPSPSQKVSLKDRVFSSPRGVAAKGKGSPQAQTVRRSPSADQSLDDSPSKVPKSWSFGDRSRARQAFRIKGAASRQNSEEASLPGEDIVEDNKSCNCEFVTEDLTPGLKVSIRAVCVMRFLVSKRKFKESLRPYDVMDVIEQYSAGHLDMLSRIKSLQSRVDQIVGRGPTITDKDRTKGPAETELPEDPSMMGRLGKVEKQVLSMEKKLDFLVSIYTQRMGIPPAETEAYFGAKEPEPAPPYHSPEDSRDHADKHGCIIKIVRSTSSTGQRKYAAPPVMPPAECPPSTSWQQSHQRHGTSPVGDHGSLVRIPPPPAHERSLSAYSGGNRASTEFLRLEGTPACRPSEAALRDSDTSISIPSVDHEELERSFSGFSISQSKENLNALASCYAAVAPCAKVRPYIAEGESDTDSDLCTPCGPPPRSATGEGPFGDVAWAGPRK
Potassium voltage-gated channel subfamily E member 1 (Homo sapiens) + Potassium voltage-gated channel subfamily KQT member 1 (Homo sapiens), sequence (P51787 whole entry, looked up): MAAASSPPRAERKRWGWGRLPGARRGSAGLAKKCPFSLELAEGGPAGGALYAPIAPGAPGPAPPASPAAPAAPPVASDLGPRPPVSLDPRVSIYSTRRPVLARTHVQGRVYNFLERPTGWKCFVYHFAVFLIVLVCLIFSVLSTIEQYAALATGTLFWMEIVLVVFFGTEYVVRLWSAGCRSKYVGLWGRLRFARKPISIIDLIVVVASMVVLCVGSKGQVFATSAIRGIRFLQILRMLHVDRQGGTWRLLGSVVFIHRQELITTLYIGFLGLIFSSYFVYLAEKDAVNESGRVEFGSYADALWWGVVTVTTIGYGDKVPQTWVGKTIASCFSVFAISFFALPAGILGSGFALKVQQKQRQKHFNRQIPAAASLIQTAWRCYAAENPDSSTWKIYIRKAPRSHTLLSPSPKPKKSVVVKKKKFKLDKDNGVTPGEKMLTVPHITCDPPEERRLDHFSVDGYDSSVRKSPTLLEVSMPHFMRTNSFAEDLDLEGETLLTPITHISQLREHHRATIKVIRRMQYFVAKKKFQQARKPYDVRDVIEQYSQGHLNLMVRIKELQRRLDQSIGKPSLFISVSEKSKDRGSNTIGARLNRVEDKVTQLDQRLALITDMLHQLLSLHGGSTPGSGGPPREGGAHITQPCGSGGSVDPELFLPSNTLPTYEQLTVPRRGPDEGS
Potassium voltage-gated channel subfamily KQT member 1 (Homo sapiens), sequence (P51787 whole entry, looked up): as above

In the case of `CCCC(=O)N(Cc1cccnc1)c1nc2c(OC)ccc(Cl)c2s1`, the result in assay [1], in assay [3], in assay [4] and in assay [5] was inactive. Moreover, the potentiation in assay [2] was 51.5% (active).

On to `Cc1noc(C)c1CSc1ncnc2sc3c(c12)CCCCC3`, for which, in assay [1], the activation is 175% (active). In addition, the figures for the potentiation in assay [2] and in assay [3] were 60% (active) and 178% (active), respectively. Further, the result in assay [4] was inactive.

With `Cc1cccc(Cn2c(O)c(N=NC(=S)Nc3ccccc3F)c3ccccc32)c1`, the result in assay [1], in assay [4] and in assay [5] was inactive. In addition, the figures for the potentiation in assay [2] and in assay [3] were 22.5% (active) and 148% (active), respectively.

As for `CC(=O)C[C@H]1c2cc(C(F)(F)F)ccc2S(=O)(=O)N1C1CCCCC1`, the outcome in assay [1], in assay [3], in assay [4] and in assay [5] was inactive. In addition, the potentiation in assay [2] was 74% (active).

`Cc1ccc(Oc2ccc(NC(=O)Cn3ccsc3=N)cc2)cc1`: the outcome in assay [1], in assay [2], in assay [3] and in assay [4] was inactive.

On to `Cc1csc(NC(=S)NC(=O)c2ccccc2)n1`, for which the result in assay [1] and in assay [4] was inactive. Further, the potentiation was 32% (active) in assay [2] and 156% (active) in assay [3].

Consider `CCOC(=O)CNC(=O)N1CCc2ccc(NC(=O)c3ccccc3Cl)cc2C1`, for which the result in assay [1], in assay [2], in assay [3], in assay [4] and in assay [5] was inactive.

Regarding `Cc1cccc(OCc2n[nH]c(=S)n2C2CCCCC2)c1`, the outcome in assay [1], in assay [2], in assay [3], in assay [4] and in assay [5] was inactive.

For `Cc1c(C(=O)Nc2ccc(F)cc2)oc2ccc(S(=O)(=O)N3CC(C)CC(C)C3)cc12` (stereo not drawn), the result in assay [1], in assay [2], in assay [3], in assay [4] and in assay [5] was inactive.

`O=C(CSc1ccccn1)N1CCN(S(=O)(=O)c2ccc(Cl)cc2)CC1`: the result in assay [1], in assay [2], in assay [3], in assay [4] and in assay [5] was inactive.

Turning to `O=C(COc1ccccc1)NC(=S)Nc1ccc(Br)cn1`, the outcome in assay [1] and in assay [4] was inactive. For the same compound, the potentiation is 41.5% (active) in assay [2] and 206% (active) in assay [3]. For the same compound, the activation in assay [5] is 20.3% (active).

On to `O=c1c2ccccc2nc(-c2cccc(Cl)c2)n1O`, for which, in assay [1], the activation was 358% (active). The potentiation in assay [2] is 100% (active); in assay [3] it was 327% (active). Moreover, in assay [4], the result was inactive.

Turning to `O=C(O)c1ccc([N+](=O)[O-])c(CS(=O)(=O)c2ccccc2)c1`, the outcome in assay [1], in assay [2], in assay [3], in assay [4] and in assay [5] was inactive.

In the case of `O=C1c2ccccc2C(=O)C12OC2c1cccc2ccccc12` (stereo not drawn), the outcome in assay [1], in assay [2], in assay [3], in assay [4] and in assay [5] was inactive.

Consider `Cc1ccc(C)c(N/C(N)=N/c2nc(C)cc(C)n2)c1`, for which the result in assay [1], in assay [2], in assay [3], in assay [4] and in assay [5] was inactive.

As for `Cc1ccc(C(=O)N/N=C(/CC(=O)c2cccs2)C(F)(F)F)cc1`, the activation in assay [1] was 234% (active). The potentiation in assay [2] was 66.5% (active); in assay [3], 246% (active). For the same compound, the result in assay [4] was inactive.

`CCN(C(=O)c1cc2c(=O)[nH]c3ccc(C)cc3c2s1)c1ccccc1F`: the outcome in assay [1], in assay [3], in assay [4] and in assay [5] was inactive. Also, in assay [2], the potentiation is 25% (active).

`Cc1ccc2c(c1)C1CN(C)CCC1N2C(=S)NC(=O)c1ccc(Cl)cc1Cl` (stereo not drawn): in assay [1], the activation was 194% (active). Also, the figures for the potentiation in assay [2] and in assay [3] were 50% (active) and 217% (active), respectively. Further, the result in assay [4] was inactive.

As for `c1ccc2c(OCCCCN3CCOCC3)cccc2c1`, the outcome in assay [1], in assay [2], in assay [3] and in assay [4] was inactive.

With `COc1ccc(-c2oc3ccccc3c(=O)c2OC(C)=O)cc1`, in assay [1], the activation is 144% (active). Further, the result in assay [2] and in assay [4] was inactive. In addition, in assay [3], the potentiation is 161% (active).

Take `CCCS(=O)(=O)c1c(S(=O)(=O)CCC)c2c(C(N)=O)cccn2c1C(=O)c1ccc(F)cc1`: the result in assay [1], in assay [2], in assay [3] and in assay [4] was inactive.

For `CCc1ccc(NC(=S)NC2CC3CCCC(C2)N3Cc2cccs2)cc1` (stereo not drawn), the result in assay [1], in assay [2], in assay [3], in assay [4] and in assay [5] was inactive.

Regarding `Clc1ccc(Nc2ccc(Cl)nn2)cc1`, the outcome in assay [1], in assay [2], in assay [4] and in assay [5] was inactive. The potentiation in assay [3] is 147% (active).

As for `COc1c(Br)cc(/C=N/n2c(-c3ccccc3)n[nH]c2=S)c(O)c1Br`, the outcome in assay [1], in assay [2], in assay [3], in assay [4] and in assay [5] was inactive.

For `O=C(CSc1cccc[n+]1[O-])c1cc(Cl)ccc1Cl`, the outcome in assay [1], in assay [2], in assay [3] and in assay [4] was inactive.

Turning to `Nc1nc(-c2ccccc2)c(N=Nc2ccccc2Cl)s1`, the activation in assay [1] is 488% (active). The potentiation in assay [2] was 168% (active); in assay [3] it was 416% (active). For the same compound, the result in assay [4] was inactive.

`CC1Cc2ccccc2N1C(=S)NC(=O)C1(C)CC1(Cl)Cl` (stereo not drawn): the activation in assay [1] is 236% (active). Also, the potentiation is 72.5% (active) in assay [2] and 267% (active) in assay [3]. Moreover, the outcome in assay [4] was inactive.

`COC(=O)N1C(=O)[C@@](Cc2ccccc2)(c2ccccc2)N1C(=O)OC`: the outcome in assay [1], in assay [3], in assay [4] and in assay [5] was inactive. In assay [2], the potentiation was 24% (active).

As to `COc1ccc(-c2csc(N(CCCN(C)C)C(=O)c3ccccc3F)n2)cc1`, the outcome in assay [1], in assay [2], in assay [3], in assay [4] and in assay [5] was inactive.

As for `Cn1nnc(NC(=O)C(c2ccccc2)c2ccccc2)n1`, the result in assay [1], in assay [2], in assay [3], in assay [4] and in assay [5] was inactive.
